Bioassay records (PubChem BioAssay)
MC4R antagonist – MC4R antagonists of cAMP signaling, primary screen, cell-based, TR-FRET, antagonist arm of biased-ligand search; MC4R-expressing cells, MTII-stimulated cAMP, LANCE TR-FRET; inhibition, % at 6.5 µM; 360,000 compounds, 0.48% hits;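 active = inhibition above its plate's cutoff, the mean of tested wells on that plate plus 3 SD, cut at about 29% in these data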;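 note: 0% = Melanotan II alone and 100% = Melanotan II plus saturating MCL0020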
Target sequence (P32245 whole entry, looked up): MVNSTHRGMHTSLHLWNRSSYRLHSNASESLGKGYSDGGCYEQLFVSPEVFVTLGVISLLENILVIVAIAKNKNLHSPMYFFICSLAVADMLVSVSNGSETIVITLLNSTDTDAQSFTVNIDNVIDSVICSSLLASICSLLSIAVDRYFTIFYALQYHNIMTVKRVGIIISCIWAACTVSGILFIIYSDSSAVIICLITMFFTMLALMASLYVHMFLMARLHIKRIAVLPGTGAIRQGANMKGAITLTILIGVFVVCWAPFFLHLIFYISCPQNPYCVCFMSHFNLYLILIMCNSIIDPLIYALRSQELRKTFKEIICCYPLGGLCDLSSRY
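material = U2OS cells stably expressing human melanocortin 4 receptor (MC4R) | also added = Melanotan II challenge | dosing = single nominal compound dose of 6.5 µM | detection = TR-FRET with Eu-cAMP and labeled anti-cAMP, 671 nm | replication = singlicate | timing = compound 30 min, challenge 1 h, detection 1 h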
MC4R ag barr – MC4R agonists recruiting beta-arrestin, primary screen, cell-based, luminescence, agonist arm of biased-ligand search; activation, % at 8.9 µM; U2OS MC4R beta-arrestin complementation; percent of melanotan II response, DMSO zero; AID 540308, 2011; 360,000 compounds, 0.98% hits;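 active = activation above a per-plate cutoff, the mean activation of sample wells on that plate plus 3 SD, cut at about 8% in these data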
NTR1 ag – agonists of human NTR1, primary screen, imaging, U2OS cells, beta-arrestin-GFP, high content. Neurotensin receptor type 1 (Homo sapiens), P30989. 330,000 compounds, 0.17% hits. activation, % at 20 µM. NTR1-U2OS beta-arrestin-GFP spot imaging, agonist mode;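 active = activation at or above 40% of the spot to cytoplasm intensity ratio, with at least 20 cells analyzed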;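 note: 0% = DMSO without peptide and 100% = 100 nM NTR1 peptide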
AI-2 QS mod – Vibrio harveyi AI-2 quorum sensing modulators, primary screen, JMH597 strain, luminescence/OD600 ratio. Vibrio harveyi JMH597 AI-2 luminescence/OD600 ratio, 9 h; hits give low values; strain lacks LuxN and CqsS sensors; 0 = neutral-control median. activity change, % at 7.5 µM. 300,000 compounds, 0.4% hits. AID 2094, 2009; in the data active = activity change below about -75%, passing the limit was not always enough;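 note: luminescence divided by OD600 gain over 9 h not by final OD600 alone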
MC4R barr ag – MC4R beta-arrestin agonists, retest, confirmation, cell-based, luminescence, U2OS. shares compounds with MC4R ag barr. U2OS MC4R beta-arrestin recruitment; scaled DMSO 0%, Melanotan II 100%. activation, % at 8.9 µM. 2,400 compounds, 31% hits. AID 602192, 2012;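 active = mean activation across replicates above the hit cutoff set in the earlier primary screen, cut at about 8% in these data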
MOR-DOR barr ag – agonists of MOR-DOR heterodimerization, counter-screen for MC4R biased agonist project, cell-based, luminescence. 2,400 compounds, 5.8% hits. activation, % at 9.2 µM. shares compounds with MC4R ag barr. U2OS PathHunter beta-arrestin, beta-gal luminescence; percent of deltorphin B response, DMSO zero;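 active = mean activation across replicates exceeds the hit threshold derived in the earlier primary screen, cut at about 18% in these data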;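 note: 100% = deltorphin B at 0.9 µM final and 0% = DMSO alone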
Starred values were filed as active, the others as inactive; . = no result given. Hits are enriched below; roughly 1.8% of the tested compounds scored in any of these assays.

SMILES	MC4R antagonist	MC4R ag barr	NTR1 ag	AI-2 QS mod	MC4R barr ag	MOR-DOR barr ag
CC1(C)CC(=O)C(C(C2=C(O)CC(C)(C)CC2=O)c2cccc(O)c2)C(=O)C1 (stereo not given)	3	0	2	.	.	.
Clc1cccc(Cl)c1CON/C=N/c1ncnc2sccc12	10	12*	6	9	3	5
CC(=O)Nc1nc(C)c(-c2nc3ccc([N+](=O)[O-])cc3[nH]2)s1	-3	0	3	32	.	.
Cc1ccc(NC(=O)COc2nsnc2N2CCOCC2)cc1Cl	6	0	1	4	.	.
Cc1ccc(NC(=O)COC(=O)c2cccc(N3C(=O)c4ccccc4C3=O)c2)cc1	4	2	4	23	.	.
COc1ccc(NC(=O)CSc2nnc(-c3ccccc3)n2N)cc1	4	-1	0	20	.	.
CCOC(=O)CNC(=O)c1cc(-c2ccccn2)nc2c(C)c(Cl)ccc12	15	30*	6	0	-3	5
CC1CC1C(=O)N1CCN(S(=O)(=O)c2cccc(F)c2)CC1 (stereo not given)	0	-2	1	8	.	.
CCOc1ccc(Nc2oc(-c3cccs3)nc2C#N)cc1	-2	18*	2	3	5	10
O=C(Cc1ccccc1)Nc1ccc(NC(=O)c2ccco2)cc1	-2	-1	-1	18	.	.
N#Cc1c(-c2cccc(Br)c2)cc(-c2cccnc2)nc1N	9	32*	8	-1	6	16
Cc1ccc(NC(=O)c2cc(-n3cnnc3)ccc2Cl)cc1	2	-1	1	6	.	.
COC(=O)c1sccc1NC(=O)c1ccc(Cl)s1	15	12*	0	-1	0	2
NC(Cc1ccc(Cl)cc1)c1csc(NC(=O)NCCc2ccccc2)n1 (stereo not given)	1	13*	.	.	27*	21*
Cc1cccn2c(=O)c(/C=C(\C#N)C(N)=O)c(N3CCN(c4cccc(Cl)c4)CC3)nc12	9	1	15	15	.	.
Cc1ccc(NC(=O)C(C)OC(=O)CCC2CCCCC2)cc1 (stereo not given)	7	11*	0	10	3	6
O=C(O)c1ccccc1C(=O)Nc1ccccc1NC(=O)c1ccccc1C(=O)O	18	1	-2	31	.	.
COCCOc1ccc(C(F)(F)F)cc1NC(=O)c1ccc(C)cc1	-2	15*	0	17	1	6
O=C(O)c1ccccc1C(=O)c1cccc2c(F)cccc12	9	-2	.	.	.	.
Cc1cc(OC(C)C(=O)NCc2ccccn2)c2c(C)c(Cc3ccccc3)c(=O)oc2c1 (stereo not given)	11	11*	7	.	1	2
Oc1cccc(C(O)CNCc2ccc(OCc3ccc(Cl)cc3Cl)cc2)c1 (stereo not given)	0	14*	5	36	27*	15
Cc1ccc2[nH]c(=O)c3cc(C(=O)N(CCCOC(C)C)Cc4ccco4)sc3c2c1	-3	35*	23	16	34*	8
